According to ChEMBL document CHEMBL4346686, “Discovery and biological evaluation of novel androgen receptor antagonist for castration-resistant prostate cancer” (Eur J Med Chem, 2019):

Assays:
[1] = AUC (0 to t) in Sprague-Dawley rat at 30 mg/kg, po measured upto 24 hrs by LC-MS/MS analysis; format: ADME, organism-based; set-up: time < 24 hr, dose 30 mg/kg, route oral; conditions: in vivo
Androgen receptor = target: T1, Androgen receptor (Homo sapiens, UniProt P10275); format: cell-based, LNCaP
T1 sequence (P10275 whole entry): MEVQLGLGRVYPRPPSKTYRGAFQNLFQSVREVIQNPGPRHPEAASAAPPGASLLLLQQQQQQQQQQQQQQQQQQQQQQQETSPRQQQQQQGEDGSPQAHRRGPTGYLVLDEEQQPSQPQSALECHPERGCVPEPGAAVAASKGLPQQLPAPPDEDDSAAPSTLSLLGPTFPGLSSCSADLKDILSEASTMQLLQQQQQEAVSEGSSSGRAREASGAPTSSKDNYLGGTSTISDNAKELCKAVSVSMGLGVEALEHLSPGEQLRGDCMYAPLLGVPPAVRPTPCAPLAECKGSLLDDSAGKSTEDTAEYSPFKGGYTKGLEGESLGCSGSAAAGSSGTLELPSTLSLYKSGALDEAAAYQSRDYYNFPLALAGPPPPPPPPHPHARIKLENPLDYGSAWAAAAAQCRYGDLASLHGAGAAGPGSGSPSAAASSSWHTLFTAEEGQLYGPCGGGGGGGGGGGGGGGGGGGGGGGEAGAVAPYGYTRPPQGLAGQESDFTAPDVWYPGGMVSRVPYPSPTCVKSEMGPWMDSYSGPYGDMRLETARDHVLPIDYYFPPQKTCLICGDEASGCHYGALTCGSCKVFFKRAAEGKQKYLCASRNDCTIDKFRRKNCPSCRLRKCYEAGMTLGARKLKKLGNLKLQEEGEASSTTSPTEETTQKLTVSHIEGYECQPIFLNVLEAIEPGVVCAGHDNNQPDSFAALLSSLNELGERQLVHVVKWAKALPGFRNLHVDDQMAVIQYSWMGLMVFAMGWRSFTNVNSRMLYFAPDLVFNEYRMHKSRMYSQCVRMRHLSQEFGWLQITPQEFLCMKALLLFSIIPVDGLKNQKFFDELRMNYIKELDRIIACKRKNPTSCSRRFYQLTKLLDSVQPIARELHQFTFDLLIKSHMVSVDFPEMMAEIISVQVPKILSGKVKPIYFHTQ

CWR22R = assay: Antiproliferative activity against human 22Rv1 cells assessed as reduction in cell viability incubated for 6 days by CCK8 assay; format: functional, cell-based; conditions: 22Rv1, 144 h
Procedure, shortened: (§1)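 Cells seeded (2×10^4 per well for VCaP, 1–3×10^3 for the others) and compound added after 24 h as a 9-point, 3-fold serial dilution. Exposure 6 days, then CCK-8 for 1–4 h and absorbance at 450 nm. IC50 from curve fit, mean of at least two independent experiments run in duplicate.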

PC-3 = assay: Antiproliferative activity against human PC3 cells assessed as reduction in cell viability incubated for 6 days by CCK8 assay; format: functional, cell-based; conditions: PC-3, 144 h; procedure, shortened: as §1
[2] = Half life in Sprague-Dawley rat at 30 mg/kg, po measured upto 24 hrs by LC-MS/MS analysis; format: ADME, organism-based; conditions: in vivo
Procedure, shortened: (§2)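 Male SD rats (N = 3), single oral 30 mg/kg in PEG200/DMA (9:1, v/v). Blood from retrobulbar vein at 0–24 h; heparinized plasma, protein precipitation with methanol, LC-MS/MS quantitation; parameters by non-compartmental analysis.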

[3] = target: T2, Androgen receptor (Homo sapiens) (UniProt P10275); assay: Antagonist activity at androgen receptor in human VCaP cells assessed as inhibition of R1881-induced PSA mRNA expression after 24 hrs by qRT-PCR analysis; format: cell-based
T2 sequence (whole entry): T1 sequence (P10275 whole entry)
Procedure, shortened: (§3)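 VCaP cells held 48 h in DMEM with 5% charcoal-stripped FBS, then 24 h with compound plus 0.2 nM R1881. TRIzol RNA extraction, cDNA synthesis, qRT-PCR for the target mRNA normalized to GAPDH; mean ± SD, n = 3.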

[4] = Toxicity in BALB/c nude mouse xenografted with human VCaP cells assessed as weight loss at 30 mg/kg, po qd administered for 40 days relative to control; format: organism-based; conditions: in vivo, 960 h
[5] = target: T3, Steroid 17-alpha-hydroxylase/17,20 lyase (Homo sapiens, UniProt P05093); assay: Inhibition of C-myc/DDK tagged human CYP17A1 expressed in HEK293T cells assessed as reduction in formation of 17-OHP at 10 uM incubated for 30 mins by LC-MS/MS analysis; format: cell-based; conditions: 0.5 h, 10 µM
T3 sequence (P05093 whole entry): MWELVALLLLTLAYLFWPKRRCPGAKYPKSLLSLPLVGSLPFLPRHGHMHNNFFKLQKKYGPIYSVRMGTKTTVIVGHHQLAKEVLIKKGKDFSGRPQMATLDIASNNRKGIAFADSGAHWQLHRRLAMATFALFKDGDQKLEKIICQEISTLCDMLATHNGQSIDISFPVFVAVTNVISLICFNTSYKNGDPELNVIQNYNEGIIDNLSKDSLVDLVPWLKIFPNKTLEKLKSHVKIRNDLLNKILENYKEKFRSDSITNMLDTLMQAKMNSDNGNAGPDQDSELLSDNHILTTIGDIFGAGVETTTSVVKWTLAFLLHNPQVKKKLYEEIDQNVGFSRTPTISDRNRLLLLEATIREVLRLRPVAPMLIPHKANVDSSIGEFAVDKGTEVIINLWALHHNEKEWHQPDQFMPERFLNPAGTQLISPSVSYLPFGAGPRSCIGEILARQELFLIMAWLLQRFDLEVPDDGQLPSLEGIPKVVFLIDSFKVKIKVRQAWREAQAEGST
Procedure, shortened: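 CYP17A1 activity measured as 17α-hydroxyprogesterone formation in 50 mM Tris pH 7.4, 5 mM MgCl2. Incubation 30 min at 37 °C, quenched with 20% trichloroacetic acid; product quantified by LC-MS/MS. Mean ± SD, n = 2.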

[6] = target: T2, Androgen receptor (Homo sapiens); assay: Antagonist activity at androgen receptor in human VCaP cells assessed as inhibition of R1881-induced FKBP5 mRNA expression after 24 hrs by qRT-PCR analysis; format: cell-based; procedure, shortened: as §3
[7] = Tmax in Sprague-Dawley rat at 30 mg/kg, po measured upto 24 hrs by LC-MS/MS analysis; format: ADME, organism-based; conditions: in vivo; procedure, shortened: as §2
[8] = Antiproliferative activity against human LNCaP-AR cells assessed as reduction in cell viability incubated for 6 days by CCK8 assay; format: functional, cell-based; conditions: 144 h; procedure, shortened: as §1
[9] = Cmax in Sprague-Dawley rat at 30 mg/kg, po measured at 0.5 hrs by LC-MS/MS analysis; format: ADME, organism-based; set-up: dose 30 mg/kg, route oral; conditions: in vivo; procedure, shortened: as §2

**Q.** Which AUC(0-t) at 24 h [1] does the source give for Cc1ccc(-c2c(C)noc2C)cc1Nc1ccc(C#N)c(Cl)c1 here?
**A.** 4040 ng·h/mL

**Q.** And the IC50 (Androgen receptor)?
**A.** 641 nM

**Q.** And the IC50 (CWR22R)?
**A.** 3.5 µM

**Q.** And the IC50 (PC-3)?
**A.** 23.3 µM

**Q.** And the half-life [2]?
**A.** 264 min

**Q.** And the Activity [3]?
**A.** Dose-dependent effect

**Q.** What about the Activity [4] of the same compound?
**A.** Non-Toxic

**Q.** What about the “inhibition (INH)” value [5] of the same compound?
**A.** Not Active

**Q.** What about the Activity [6] of the same compound?
**A.** Dose-dependent effect

**Q.** What about the Tmax [7] of the same compound?
**A.** 30 min

**Q.** What about the IC50 [8] of the same compound?
**A.** 430 nM

**Q.** What about the Cmax [9] of the same compound?
**A.** 2320 ng/mL
